Data published in ChEMBL document CHEMBL2429825, “Structure-activity studies of divin: an inhibitor of bacterial cell division” (ACS Med Chem Lett, 2013).
Values after ≈ are worked out from the molar mass of the structure shown. Active and inactive are the calls of the source. The rule behind the calls is not given here.

Tests used:
Escherichia coli = test: Antimicrobial activity against tolc-defecient Escherichia coli BW25113 after 17 hrs by two-fold serial dilution technique; assay type: functional; conditions: BW25113, 17 h
How it was run: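 MIC by serial dilution following a CLSI protocol. E. coli BW25113 ΔtolC was grown in M8 medium.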

[1] = Solubility of the compound by light scattering fluorescence spectrophotometry; assay type: physicochemical
How it was run: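 Solubility was measured in M8 medium containing 2% DMSO by a light-scattering assay.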

Caulobacter vibrioides [2] = test: Antimicrobial activity against Caulobacter crescentus CB15N after 17 hrs by two-fold serial dilution technique; assay type: functional
Caulobacter vibrioides [3] = test: Antimicrobial activity against Caulobacter crescentus CB15N assessed as cell division arrest after the initiation of midcell constriction at MIC after 17 hrs by phase contrast microscopy; assay type: functional, organism-based
How it was run: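 C. crescentus CB15N cells were incubated with compound for 17 h, then imaged to score cell-division phenotype at the midcell constriction stage.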

Caulobacter vibrioides [4] = test: Bacteristatic activity against Caulobacter crescentus CB15N assessed as inhibition of cell growth at 2.5 to 20 uM by plate reader analysis; assay type: functional, organism-based
Vibrio cholerae = test: Antimicrobial activity against clinical isolates of Vibrio cholerae by serial dilution technique; assay type: functional
Klebsiella aerogenes = test: Antimicrobial activity against clinical isolates of Enterobacter aerogenes by serial dilution technique; assay type: functional
How it was run: (§1)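 Clinical pathogenic isolates were tested for growth inhibition in M8 medium.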

Salmonella typhimurium = test: Antimicrobial activity against clinical isolates of Salmonella typhimurium by serial dilution technique; assay type: functional, Salmonella enterica subsp. enterica serovar Typhimurium; conditions: Salmonella enterica; how it was run: as §1
Shigella boydii = test: Antimicrobial activity against clinical isolates of Shigella boydii by serial dilution technique; assay type: functional; how it was run: as §1
Acinetobacter baumannii = test: Antimicrobial activity against clinical isolates of Acinetobacter baumannii by serial dilution technique; assay type: functional; how it was run: as §1
Klebsiella pneumoniae = test: Antimicrobial activity against clinical isolates of Klebsiella pneumoniae by serial dilution technique; assay type: functional; how it was run: as §1
Morganella morganii = test: Antimicrobial activity against clinical isolates of Morganella morganii by serial dilution technique; assay type: functional; how it was run: as §1

SMILES | MIC (Escherichia coli) | solubility kinetic [1] | MIC (Caulobacter vibrioides [2]) | Activity (Caulobacter vibrioides [3]) | further results
CN(C)Cc1nc2ccccc2n1CCC(=O)N/N=C/c1c(O)ccc2ccccc12 | 12.5 µM (≈ 5.19 µg/mL) | 90 µM (≈ 37.4 µg/mL) | 5 µM (≈ 2.08 µg/mL) | – | –
Cc1nc2cc(Cl)ccc2n1CCC(=O)N/N=C/c1c(O)ccc2ccccc12 | 7.5 µM (≈ 3.05 µg/mL) | 210 µM (≈ 85.4 µg/mL) | 5 µM (≈ 2.03 µg/mL) | Active | Activity (Caulobacter vibrioides [4]): Active
Cc1nc2ccncc2n1CCC(=O)N/N=C/c1c(O)ccc2ccccc12 | 25 µM (≈ 9.34 µg/mL) | – | 10 µM (≈ 3.73 µg/mL) | – | –
Cc1nc2ccccc2n1CC(=O)N/N=C/c1c(O)ccc2ccccc12 | 25 µM (≈ 8.96 µg/mL) | 20 µM (≈ 7.17 µg/mL) | 5 µM (≈ 1.79 µg/mL) | – | –
Cc1nc2ccccc2n1CCC(=O)N/N=C/c1ccccc1O | 50 µM (≈ 16.1 µg/mL) | – | 15 µM (≈ 4.84 µg/mL) | – | –
Cc1nc2ccccc2n1CCC(=O)N/N=C/c1c(O)ccc2cc(O)ccc12 | 12.5 µM (≈ 4.86 µg/mL) | – | 5 µM (≈ 1.94 µg/mL) | – | –
Cc1nc2ccccc2n1CCC(=O)N/N=C/c1c(O)ccc2ccccc12 | 12.5 µM (≈ 4.66 µg/mL) | 20 µM (≈ 7.45 µg/mL) | 5 µM (≈ 1.86 µg/mL) | Active | MIC (Vibrio cholerae): 6 µM (≈ 2.23 µg/mL); MIC (Klebsiella aerogenes): 50 µM (≈ 18.6 µg/mL); MIC (Salmonella typhimurium): 50 µM (≈ 18.6 µg/mL); MIC (Shigella boydii): 50 µM (≈ 18.6 µg/mL); MIC (Acinetobacter baumannii): 50 µM (≈ 18.6 µg/mL); MIC (Klebsiella pneumoniae): > 50 µM; MIC (Morganella morganii): > 50 µM
Cc1nc2ccccc2n1CCC(=O)N/N=C/c1ccc(F)c2ccccc12 | > 50 µM | – | > 20 µM | – | –
COc1ccc2ccccc2c1/C=N/NC(=O)CCn1c(C(F)(F)F)nc2ccccc21 | > 50 µM | – | > 20 µM | – | –
Cc1nc2cnccc2n1CCC(=O)N/N=C/c1c(O)ccc2ccccc12 | 12.5 µM (≈ 4.67 µg/mL) | 90 µM (≈ 33.6 µg/mL) | 5 µM (≈ 1.87 µg/mL) | Active | –
C=CCOc1ccc2ccccc2c1/C=N/NC(=O)CCn1c(C)nc2ccccc21 | > 50 µM | – | > 20 µM | – | –
Cc1nc2cc(Cl)c(Cl)cc2n1CCC(=O)N/N=C/c1c(O)ccc2ccccc12 | 6.3 µM (≈ 2.78 µg/mL) | 90 µM (≈ 39.7 µg/mL) | 3.8 µM (≈ 1.68 µg/mL) | Active | MIC (Vibrio cholerae): 3 µM (≈ 1.32 µg/mL); MIC (Klebsiella aerogenes): 12 µM (≈ 5.3 µg/mL); MIC (Salmonella typhimurium): 25 µM (≈ 11 µg/mL); MIC (Shigella boydii): 25 µM (≈ 11 µg/mL); MIC (Acinetobacter baumannii): 50 µM (≈ 22.1 µg/mL); MIC (Klebsiella pneumoniae): 50 µM (≈ 22.1 µg/mL); MIC (Morganella morganii): > 50 µM; Activity (Caulobacter vibrioides [4]): Active
O=C(CCn1cnc2ccccc21)N/N=C/c1c(O)ccc2ccccc12 | 12.5 µM (≈ 4.48 µg/mL) | 30 µM (≈ 10.8 µg/mL) | 7.5 µM (≈ 2.69 µg/mL) | Active | –
Cc1nc2ccccc2n1CCC(=O)N/N=C/c1cccc2ccccc12 | 50 µM (≈ 17.8 µg/mL) | – | > 20 µM | – | –
Cc1nc2ccccc2n1CCC(=O)NNCc1c(O)ccc2ccccc12 | 50 µM (≈ 18.7 µg/mL) | – | 40 µM (≈ 15 µg/mL) | – | –
O=C(CCn1c(C(F)(F)F)nc2ccccc21)N/N=C/c1c(O)ccc2ccccc12 | > 50 µM | 30 µM (≈ 12.8 µg/mL) | 7.5 µM (≈ 3.2 µg/mL) | – | –
[N-]=[N+]=NCc1nc2ccccc2n1CCC(=O)N/N=C/c1c(O)ccc2ccccc12 | 12.5 µM (≈ 5.17 µg/mL) | 20 µM (≈ 8.27 µg/mL) | 5 µM (≈ 2.07 µg/mL) | Active | –
Cc1nc2ccccc2n1CCC(=O)N/N=C/c1ccc(O)c2ccccc12 | > 50 µM | – | > 20 µM | – | –
COc1ccc2ccccc2c1/C=N/NC(=O)CCn1c(C)nc2ccccc21 | > 50 µM | – | > 20 µM | – | –
C/C(=N\NC(=O)CCn1c(C)nc2ccccc21)c1c(O)ccc2ccccc12 | > 50 µM | – | > 20 µM | – | –
CC(=O)Oc1ccc2ccccc2c1/C=N/N(C(C)=O)C(=O)CCn1c(C)nc2ccccc21 | 50 µM (≈ 22.8 µg/mL) | – | > 40 µM | – | –
Cc1nc2ccccc2n1CCC(=O)N/N=C/c1ccc(N(C)C)c2ccccc12 | > 50 µM | – | > 20 µM | – | –
Cc1nc2ccccc2n1CCCC(=O)N/N=C/c1c(O)ccc2ccccc12 | 10 µM (≈ 3.86 µg/mL) | 120 µM (≈ 46.4 µg/mL) | 5 µM (≈ 1.93 µg/mL) | Active | –
Cc1nc2ccccc2n1CCC(=O)N/N=C/c1ccccc1F | > 50 µM | – | > 20 µM | – | –
Cc1nccn1CCC(=O)N/N=C/c1c(O)ccc2ccccc12 | 12.5 µM (≈ 4.03 µg/mL) | 10 µM (≈ 3.22 µg/mL) | 7.5 µM (≈ 2.42 µg/mL) | Active | –
